Reference: ChEMBL document CHEMBL4028805, “Phenylthiazole Antibacterial Agents Targeting Cell Wall Synthesis Exhibit Potent Activity in Vitro and in Vivo against Vancomycin-Resistant Enterococci” (J Med Chem, 2017)
≈ marks a conversion by molar mass, not a printed value. Calls of active or inactive are those of the source.

Experiments:
Enterococcus faecalis [1] = assay: Synergistic antimicrobial activity against Enterococcus faecalis ATCC 51299 after 20 hrs in presence of ampicillin by checkerboard assay; format: functional
In short: (§1)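 Checkerboard in TSB with a starting inoculum of 1×10^5 CFU/mL. Compound and antibiotic diluted from 2× or 4× MIC along perpendicular axes. Incubated 20 h at 37 °C. ΣFIC calculated: ≤0.5 synergy, >0.5 to <2 additive, 2–4 indifference, >4 antagonism.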

Enterococcus faecalis [2] = assay: Inhibition of UPPP-mediated peptidoglycan biosynthesis in Enterococcus faecalis NR-31975 assessed as accumulation of UDP-N-acetylmuramyl-pentapeptide at 10 times MIC after 30 mins by HPLC-MS analysis
In short: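 Pellets boiled 30 min. UDP-N-acetylmuramyl-pentapeptide measured by HPLC-TOF MS on a phenyl column, 5–20% acetonitrile/0.1% formic acid gradient, positive ESI.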

Enterococcus faecalis [3] = assay: Synergistic antimicrobial activity against Enterococcus faecalis ATCC 51299 after 20 hrs in presence of linezolid by checkerboard assay; format: functional; in short: as §1
Enterococcus faecalis [4] = assay: Synergistic antimicrobial activity against Enterococcus faecalis ATCC 49532 after 20 hrs in presence of ciprofloxacin by checkerboard assay; format: functional; in short: as §1
Escherichia coli [5] = assay: Antibacterial activity against tolC deficient Escherichia coli assessed as formation of spheroplasts at 25 ug/ml after 2 hrs by FM4-64/DAPI/SYTOX green staining-based deconvolution microscopic analysis; format: functional
Enterobacter cloacae [6] = assay: Antibacterial activity against Enterobacter cloacae BAA-1154 after 18 to 22 hrs in presence of 1/4 times MIC colistin by broth microdilution method; format: functional
In short: (§2)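 Broth microdilution per CLSI guidelines. Gram-negatives grown in TSB. Each strain tested alone and again with colistin at ¼ × MIC to permeabilize the outer membrane. Plates incubated at 37 °C for 18–22 h. MIC read as the lowest concentration showing no visible growth.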

[7] = Induction of proton motive force collapse in Escherichia coli inverted membrane vesicle in presence of succinate/O2-driven PMF generation system by ACMA-based fluorescence assay; format: functional, cell membranes
In short: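 E. coli inverted membrane vesicles (0.1 mg/mL membrane protein) with 2 μM ACMA and 0.5 mM ATP or succinate, in 10 mM HEPES-KOH, 5 mM MgSO4, 100 mM KCl, pH 7.5. Proton gradient followed by ACMA fluorescence (ex 410/em 480 nm). EC50 taken from dose-response curves. CCCP used as reference uncoupler.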

Enterococcus faecium [8] = assay: Antibacterial activity against vancomycin-resistant Enterococcus faecium ATCC HM-968 after 14 serial passages measured after 18 hrs by broth microdillution method; format: functional
In short: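 Multi-step selection over 14 passages in two weeks. McFarland 0.5 inoculum diluted 1:300 in TSB (E. faecalis) or BHI (E. faecium) to 1 × 10^5 CFU/mL. Each passage reinoculated at ~5 × 10^5 CFU/mL from the sub-inhibitory well of the previous plate. Compounds serially diluted in triplicate, incubated ≥18 h at 37 °C, MIC read visually. Resistance defined as >4-fold MIC rise.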

HRT-18 cell line [9] = assay: Cytotoxicity against human HRT18 cells assessed as reduction in cell viability up to 20 ug/ml after 2 hrs by MTS assay; format: cell-based; conditions: hrt-18, 2 h
In short: (§3)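 HRT-18 cells maintained in RPMI-1640 with 10% fetal horse serum at 37 °C, 5% CO2. Exposed to 5, 10, 20 or 40 μg/mL for 2 or 24 h, then MTS added and absorbance read at 490 nm. Viability expressed relative to untreated cells, n ≥ 3, one-way ANOVA with Dunnett's test.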

Enterococcus faecium [10] = assay: Antibacterial activity against vancomycin-resistant Enterococcus faecium clinical isolates after 18 to 22 hrs by broth microdilution method; format: functional
In short: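 CLSI broth microdilution against panels of enterococcal isolates. E. faecalis grown in TSB, E. faecium in BHI, 37 °C for 18–22 h. MIC is the lowest concentration without visible growth. MIC50 is the value inhibiting 50% of isolates in each group.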

Enterococcus faecalis [11] = assay: Synergistic antimicrobial activity against Enterococcus faecalis ATCC 51299 after 20 hrs in presence of doxycycline by checkerboard assay; format: functional; in short: as §1
Escherichia coli [12] = assay: Antibacterial activity against tolC deficient Escherichia coli assessed as formation of misshapen cells at 25 ug/ml after 2 hrs in presence of sucrose by FM4-64/DAPI/SYTOX Green staining-based deconvolution microscopic analysis; format: functional
Staphylococcus aureus = assay: Antibacterial against Methicillin-Resistant Staphylococcus aureus after 18 to 20 hrs by broth microdilution method; format: functional
Klebsiella pneumoniae = assay: Antibacterial activity against Klebsiella pneumoniae BAA-1706 after 18 to 22 hrs in absence of colistin by broth microdilution method; format: functional
Enterococcus faecium [13] = assay: Bactericidal activity against vancomycin-resistant Enterococcus faecium ATCC 700221 at 4 times MIC after 2 hrs by time-kill assay; format: functional
In short: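 Late-log cells diluted to ~5 × 10^6 CFU/mL and exposed in triplicate to 4 × MIC, in TSB (E. faecalis HM-201) or BHI (E. faecium ATCC 700221) at 37 °C. Sampled at 0, 2, 4, 6, 8, 10, 12 and 24 h, diluted serially in PBS and plated on TSA or BHI agar. CFU/mL counted after 18–22 h. DMSO served as negative control.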

Enterobacter cloacae [14] = assay: Antibacterial activity against Enterobacter cloacae BAA-1154 after 18 to 22 hrs in absence of colistin by broth microdilution method; format: functional
Pseudomonas aeruginosa = assay: Antibacterial activity against Pseudomonas aeruginosa ATCC 15442 after 18 to 22 hrs in presence of 1/4 times MIC colistin by broth microdilution method; format: functional; in short: as §2
HRT-18 cell line [15] = assay: Cytotoxicity against human HRT18 cells assessed as reduction in cell viability at 20 ug/ml after 24 hrs by MTS assay; format: cell-based; conditions: hrt-18, 24 h; in short: as §3
Enterococcus faecium [16] = assay: Potentiation of vancomycin-induced antibacterial activity against Enterococcus faecium ATCC 700221 assessed as fold reduction in vancomycin MIC preincubated for 30 mins followed by vancomycin addition measured after 18 to 21 hrs; format: functional
In short: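 VRE suspensions at 5×10^5 CFU/mL preincubated with compound at ½ × MIC for 30 min at room temperature. […] Fold reduction calculated as vancomycin MIC alone over MIC in combination.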

[17] = Inhibition of Escherichia coli UPPP expressed in Escherichia coli C41(DE3) using FPP as substrate preincubated for 15 mins followed by substrate addition measured after 20 mins by malachite green assay
In short: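 Purified E. coli UPPP (0.125 μM) preincubated 15 min at room temperature with inhibitor (300 to 0.8 μM) in 50 mM HEPES, 150 mM NaCl, 10 mM MgCl2, 0.02% DDM, pH 7.5. Then 35 μM FPP added, 20 min at 37 °C. Released phosphate measured by malachite green at 620 nm after 30 min. IC50 from dose-response curves. Bacitracin used as control.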

Enterococcus faecalis [18] = assay: Synergistic antimicrobial activity against Enterococcus faecalis ATCC 51299 after 20 hrs in presence of ciprofloxacin by checkerboard assay; format: functional
In short: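 Checkerboard assay. McFarland 0.5 suspension diluted in TSB to 1 × 10^5 CFU/mL. Compound diluted along one plate axis and antibiotic along the other, each starting at 2× or 4× MIC. Incubated 20 h at 37 °C, MIC read as no visible growth. Synergy defined as ΣFIC ≤0.5, additive >0.5 to <2, indifferent 2–4, antagonistic >4.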

In the case of `CCCCc1ccc(-c2nc(C)c(/C(C)=N/NC(=N)N)s2)cc1`, the “fractional inhibitory concentration index (FICI)” value (Enterococcus faecalis [1]) is reported as 3, the inhibition (Enterococcus faecalis [2]) is reported as “Active” and the “fractional inhibitory concentration index (FICI)” value (Enterococcus faecalis [3]) is reported as 2. For the same compound, the “fractional inhibitory concentration index (FICI)” value (Enterococcus faecalis [4]) was 0.63 - 1, the Activity (Escherichia coli [5]) was “Active” and the MIC (Enterobacter cloacae [6]) was 1 µg/mL. For the same compound, the EC50 [7] was 25 µM, the Activity (Enterococcus faecium [8]) was “Active” and the Activity (HRT-18 cell line [9]) was “Non-Toxic”. For the same compound, the MIC50 (Enterococcus faecium [10]) was 2 µg/mL (≈ 6.07 µM), the “fractional inhibitory concentration index (FICI)” value (Enterococcus faecalis [11]) was 2 and the Activity (Escherichia coli [12]) was “Active”. For the same compound, the MIC (Staphylococcus aureus) was 1.3 to 5.6 µg/mL (≈ 3.95 to 17 µM), the MIC (Klebsiella pneumoniae) was 16 µg/mL (≈ 48.6 µM) and the Activity (Enterococcus faecium [13]) was “Active”. The MIC (Enterobacter cloacae [14]) was 64 µg/mL (≈ 194 µM), the MIC (Pseudomonas aeruginosa) was 1 µg/mL and the Activity (HRT-18 cell line [15]) was “Non-Toxic”. The “fold change (FC)” value (Enterococcus faecium [16]) was 256, the IC50 [17] was 6 µM and the “fractional inhibitory concentration index (FICI)” value (Enterococcus faecalis [18]) was 0.5.
